Measured values as given in ChEMBL document CHEMBL4715833, “Design, synthesis, in-vitro, in-vivo and in-silico studies of pyrrolidine-2,5-dione derivatives as multitarget anti-inflammatory agents” (Eur J Med Chem, 2020).
Structures can show the parent of a compound that is named as a salt.

Experiments:
[1] = Inhibition of trypsin (unknown origin) using casein as substrate preincubated for 5 mins followed by substrate addition and measured after 20 mins; set-up: species or system Homo sapiens
Method in brief: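 Trypsin 0.06 mg/ml in 20 mM Tris-HCl pH 7.4 with compound at 31.25–1000 µg/ml, 5 min at 37 °C. 0.8% (w/v) casein added, 20 min further, stopped with 70% perchloric acid. After centrifugation, supernatant absorbance read at 217 nm against buffer blank. % inhibition against control; IC50 from plot; three runs.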

[2] = biological target: T1, Prostaglandin G/H synthase 1 (Ovis aries, UniProt P05979); assay: Inhibition of sheep COX1 using arachidonic acid as substrate preincubated for 5 mins followed by substrate addition and measured after 5 mins by UV-visible spectrophotometric method
T1 sequence (P05979 whole entry): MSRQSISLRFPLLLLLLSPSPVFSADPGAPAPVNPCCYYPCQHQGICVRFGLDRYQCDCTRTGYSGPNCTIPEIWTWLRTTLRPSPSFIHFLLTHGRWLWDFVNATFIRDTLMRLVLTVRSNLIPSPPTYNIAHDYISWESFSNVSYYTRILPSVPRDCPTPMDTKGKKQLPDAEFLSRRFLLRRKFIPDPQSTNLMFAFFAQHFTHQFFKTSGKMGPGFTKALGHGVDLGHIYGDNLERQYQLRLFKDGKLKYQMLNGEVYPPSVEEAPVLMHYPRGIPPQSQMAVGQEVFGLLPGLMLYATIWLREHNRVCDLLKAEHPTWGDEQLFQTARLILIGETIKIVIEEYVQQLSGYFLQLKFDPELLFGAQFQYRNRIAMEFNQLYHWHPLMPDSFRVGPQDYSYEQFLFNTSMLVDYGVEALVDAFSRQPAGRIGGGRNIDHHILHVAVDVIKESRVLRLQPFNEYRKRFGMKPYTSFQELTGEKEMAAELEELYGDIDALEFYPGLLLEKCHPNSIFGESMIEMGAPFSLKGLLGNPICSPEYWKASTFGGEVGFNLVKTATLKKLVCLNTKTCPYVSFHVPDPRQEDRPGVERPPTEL
Method in brief: (§1)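 Enzymes activated for 5 min on ice with cofactor solution of 0.9 mM glutathione, hematin and 0.24 mM TMPD in 0.1 M Tris-HCl pH 8.0; COX-2 at 300 units/ml. Reaction started with 30 mM arachidonic acid stock, run 5 min, absorbance read at 570 nm. IC50 taken from inhibition-vs-concentration plots as means of three determinations. SI = IC50(COX-1)/IC50(COX-2).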

[3] = biological target: T2, Polyunsaturated fatty acid 5-lipoxygenase (Homo sapiens, UniProt P09917); assay: Inhibition of recombinant human 5LOX expressed in baculovirus infected Sf insect cells using linoleic acid as substrate preincubated for 5 mins followed by substrate addition
T2 sequence (P09917 whole entry): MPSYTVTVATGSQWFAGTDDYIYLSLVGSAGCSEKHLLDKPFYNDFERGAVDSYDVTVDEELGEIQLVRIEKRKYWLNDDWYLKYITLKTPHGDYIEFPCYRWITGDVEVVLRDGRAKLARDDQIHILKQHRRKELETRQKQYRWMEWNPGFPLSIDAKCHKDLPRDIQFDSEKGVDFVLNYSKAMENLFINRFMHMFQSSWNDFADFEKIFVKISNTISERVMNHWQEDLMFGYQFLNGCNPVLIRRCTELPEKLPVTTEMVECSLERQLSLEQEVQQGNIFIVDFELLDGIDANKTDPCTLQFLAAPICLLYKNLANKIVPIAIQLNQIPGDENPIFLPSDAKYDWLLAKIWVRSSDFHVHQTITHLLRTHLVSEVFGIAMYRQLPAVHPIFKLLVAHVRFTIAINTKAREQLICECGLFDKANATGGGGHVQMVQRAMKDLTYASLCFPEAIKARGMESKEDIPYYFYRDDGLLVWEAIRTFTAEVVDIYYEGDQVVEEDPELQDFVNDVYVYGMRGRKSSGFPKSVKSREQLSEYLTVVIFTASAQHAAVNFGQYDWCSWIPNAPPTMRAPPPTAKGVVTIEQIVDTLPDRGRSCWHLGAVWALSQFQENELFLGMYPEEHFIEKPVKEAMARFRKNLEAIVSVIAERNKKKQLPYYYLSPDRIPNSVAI

Homo sapiens = organism: Homo sapiens; assay: Selectivity index, ratio of IC50 for sheep COX1 to IC50 for recombinant human COX2 expressed in baculovirus infected Sf21 cells; method in brief: as §1
[4] = Antiinflammatory activity assessed as inhibition of heat-induced albumin denaturation preincubated for 20 mins followed by heating at 51 degC and measured after 3 mins by UV-vis spectrophotometric method
Mus musculus [5] = assay: Antiinflammatory activity in histamine-induced paw edema in Balb/c mouse assessed as inhibition of paw edema at 1 mg/kg, ip administered 1 hr prior to histamine challenge and measured after 1 hr relative to control; assay type: functional; details: time 2 hrs
Method in brief: (§2)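 BALB/c mice of either sex (30–35 g), 8 per group, dosed i.p. with 10% DMSO, reference drug or compound (100 mg/kg). After 1 h, subplantar irritant: PGE2 0.01 µg/ml, bradykinin 20 µg/ml, histamine 0.1 ml of 1 mg/ml, or leukotriene 10 µg/ml.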

Mus musculus [6] = assay: Antiinflammatory activity in PGE2-induced paw edema in Balb/c mouse assessed as inhibition of paw edema at 50 mg/kg, ip administered 1 hr prior to PGE2 challenge and measured up to 5 hrs relative to control; assay type: functional; details: time 2-6 hrs; method in brief: as §2
Mus musculus [7] = assay: Antiinflammatory activity against carrageenan-induced paw edema in Swiss mouse assessed as inhibition of paw edema at 100 mg/kg administered 30 mins prior to carrageenan challenge and measured after 2 hrs by […]-method (reference value: 7.39 +/- 2.475%); assay type: functional; details: time 2.5 hrs
Mus musculus [8] = assay: Antiinflammatory activity against carrageenan-induced paw edema in Swiss mouse assessed as inhibition of paw edema at 100 mg/kg administered 30 mins prior to carrageenan challenge and measured after 1 hr by […]-method (reference value: 7.66 +/- 3.753%); assay type: functional; details: 1.5 h, time 90 min
Mus musculus [9] = assay: Antiinflammatory activity against carrageenan-induced paw edema in Swiss mouse assessed as inhibition of paw edema at 100 mg/kg administered 30 mins prior to carrageenan challenge and measured after 5 hrs by […]-method (reference value: 7.31 +/- 3.204%); assay type: functional; details: time 5.5 hrs
Mus musculus [10] = assay: Antiinflammatory activity against carrageenan-induced paw edema in Swiss mouse assessed as inhibition of paw edema at 100 mg/kg administered 30 mins prior to carrageenan challenge and measured after 3 hrs by […]-method (reference value: 11.41 +/- 3.069%); assay type: functional; details: time 3.5 hrs
Mus musculus [11] = assay: Antiinflammatory activity against carrageenan-induced paw edema in Swiss mouse assessed as inhibition of paw edema at 100 mg/kg administered 30 mins prior to carrageenan challenge and measured after 4 hrs by […]-method (reference value: 14.46 +/- 1.568%); assay type: functional; details: time 4.5 hrs
Mus musculus [12] = assay: Antiinflammatory activity in leukotriene-induced paw edema in Balb/c mouse assessed as inhibition of paw edema at 25 mg/kg, ip administered 1 hr prior to leukotriene challenge and measured after 3 hrs relative to control; assay type: functional; method in brief: as §2

IC50 [1] | IC50 [2] | IC50 [3] | SMILES | Ratio IC50 (Homo sapiens) | further results
77.1 µM | 53 µM | 69.2 µM | CC1CCC(=O)C(C2CC(=O)N(c3ccccc3)C2=O)C1 (centres undefined) | 0.93 | –
– | 49.1 µM | 16.1 µM | NS(=O)(=O)c1ccc(N2C(=O)CC(C3CCCCCC3=O)C2=O)cc1 (centres undefined) | 2.36 | –
99.9 µM | 186 µM | 130 µM | O=C1CCCCC1C1CC(=O)N(c2ccc(Br)cc2)C1=O (centres undefined) | 1.64 | –
85.5 µM | 30.3 µM | 98.5 µM | O=C1CCCC1C1CC(=O)N(c2ccccc2)C1=O (centres undefined) | 0.58 | IC50 [4]: 97.2 µM
66.3 µM | 65.6 µM | 78.3 µM | O=C1CCCCC1C1CC(=O)N(c2ccccc2)C1=O (centres undefined) | 1.45 | –
88.7 µM | 39.3 µM | 53.4 µM | CC(=O)C(C)(C)C1CC(=O)N(c2ccccc2)C1=O (centres undefined) | 0.73 | –
117 µM | 48.9 µM | 26.8 µM | O=C1CCOCC1C1CC(=O)N(c2ccccc2)C1=O (centres undefined) | 0.86 | –
– | – | – | CN(C)CCC(c1ccc(Cl)cc1)c1ccccn1 (centres undefined) [CHLORPHENIRAMINE MALEATE] | – | inhibition in vivo at 1 mg/kg (Mus musculus [5]): 71.8%
151 µM | 33.3 µM | 62.4 µM | CC(=O)CC1CC(=O)N(c2ccccc2)C1=O (centres undefined) | 0.52 | –
45.6 µM | 48.7 µM | 5.29 µM | NS(=O)(=O)c1ccc(N2C(=O)CC(CC(=O)c3ccccc3)C2=O)cc1 (centres undefined) | 11.5 | –
63.5 µM | 51.5 µM | 56.2 µM | CC1CCC(=O)C(C2CC(=O)N(Cc3ccccc3)C2=O)C1 (centres undefined) | 2.35 | –
42.7 µM | – | – | O=C(O)Cc1ccccc1Nc1c(Cl)cccc1Cl [DICLOFENAC] | – | –
– | – | – | Cc1ccc(-c2cc(C(F)(F)F)nn2-c2ccc(S(N)(=O)=O)cc2)cc1 [CELECOXIB] | – | inhibition in vivo at 50 mg/kg (Mus musculus [6]): 65.9%
63.1 µM | 65.6 µM | 18.4 µM | O=C1CCCCCC1C1CC(=O)N(c2ccccc2)C1=O (centres undefined) | 1.66 | –
– | 43.4 µM | 21.3 µM | NS(=O)(=O)c1ccc(N2C(=O)CC(C3CCCCC3=O)C2=O)cc1 (centres undefined) | 2.04 | –
21.5 µM | 68.8 µM | 12.6 µM | NS(=O)(=O)c1ccc(N2C(=O)CC(CC(=O)c3ccc(Cl)cc3)C2=O)cc1 (centres undefined) | 10.9 | –
– | – | – | CC(=O)Oc1ccccc1C(=O)O [ASPIRIN] | – | inhibition in vivo at 100 mg/kg (Mus musculus [7]): 54.6%; inhibition in vivo at 100 mg/kg (Mus musculus [8]): 47.5%; inhibition in vivo at 100 mg/kg (Mus musculus [9]): 57.6%; inhibition in vivo at 100 mg/kg (Mus musculus [10]): 53.3%; inhibition in vivo at 100 mg/kg (Mus musculus [11]): 56.9%; inhibition in vivo at 25 mg/kg (Mus musculus [12]): 77.4%
14.9 µM | 39.2 µM | 4.74 µM | COc1ccc(C(=O)CC2CC(=O)N(c3ccc(S(N)(=O)=O)cc3)C2=O)cc1 (centres undefined) | 18.7 | IC50 [4]: 24.9 µM
13.4 µM | 43.7 µM | 0.81 µM | NS(=O)(=O)c1ccc(N2C(=O)CC(CC(=O)c3ccccn3)C2=O)cc1 (centres undefined) | 4.88 | –
